# From PubChem
# CYP2C19 inhib = human CYP2C19 inhibition. P33261. CYP2C19 Supersomes, luciferin-H EGE luminescence, 30 min. inhibition, % at 5 µM. 96,000 tested, 21% active. AID 778;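 active = CYP2C19 inhibition above a set limit at 5 µM in the primary screen, cut at about 50% in these data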;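 also: plate controls were negative control wells for no effect and 2.5 mM tranylcypromine positive control for full effect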
# Target sequence (P33261 whole entry, looked up): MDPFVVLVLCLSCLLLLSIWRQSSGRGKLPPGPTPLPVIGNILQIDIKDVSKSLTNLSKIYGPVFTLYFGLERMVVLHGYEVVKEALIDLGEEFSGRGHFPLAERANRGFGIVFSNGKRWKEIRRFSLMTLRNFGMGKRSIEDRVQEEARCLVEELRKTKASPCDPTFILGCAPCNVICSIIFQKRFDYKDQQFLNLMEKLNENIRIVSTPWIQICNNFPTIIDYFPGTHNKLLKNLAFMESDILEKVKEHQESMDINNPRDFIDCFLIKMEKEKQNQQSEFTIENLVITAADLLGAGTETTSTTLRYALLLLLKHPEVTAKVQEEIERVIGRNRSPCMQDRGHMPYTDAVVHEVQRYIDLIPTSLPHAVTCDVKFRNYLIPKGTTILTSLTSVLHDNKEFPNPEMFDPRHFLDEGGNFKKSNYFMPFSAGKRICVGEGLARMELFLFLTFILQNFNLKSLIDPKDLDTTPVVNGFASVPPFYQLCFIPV
# CYP2C9 inhib = inhibitors of human CYP2C9; CYP2C9 Supersomes, luciferin-H conversion, luminescence; inhibition, % at 5 µM; 96,000 tested, 20% active; AID 777;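 active = blocking of liver enzyme CYP2C9 beyond about 50% at 5 µM, limit read from the data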
# CYP2C19 act = cytochrome P450 2C19 (human) activation; P33261; recombinant CYP2C19, luciferin-H EGE luminescence; stronger effect = higher value; 0 = fully inhibited enzyme, 1 = untreated enzyme; activation factor at 5 µM; 96,000 tested, under 10 active; AID 1025;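 active = activation factor of at least 2 at 5 µM in the primary screen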;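 also: 0 = wells with 2.5 mM tranylcypromine and 1 = vehicle-only wells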
# CYP2C9 activ = CYP2C9 (human) activation; activation factor at 5 µM; 96,000 tested, 1.4% active; recombinant CYP2C9, luciferin-H conversion, luminescence; stronger effect = higher value; factor 1 = untreated enzyme, 0 = blocked;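 active = activation factor of 2 or more for CYP2C9 at a 5 µM dose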;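 also: 0 = sulfaphenazole-blocked wells and 1 = vehicle-only wells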
# Ecoli WT expand = growth inhibitors of E. coli BW25113 wild type. growth inhibition, % at 100 µM. 98,000 tested, 0.15% active. OD600 absorbance;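 active = growth inhibition above about 50% at one test dose, limit read from the data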;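 also: growth measured after 20 h incubation at 37 °C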
# Ecoli tolC = E. coli tolC mutant growth inhibition; 65,000 tested, 2.2% active; E. coli BW25113 tolC mutant growth, OD615; growth inhibition, % at 10 µM (by protocol); AID 573;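 active = growth inhibition at or above a cutoff equal to the mean over every tested compound plus 3 SD, cut at about 60% in these data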;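 also: growth measured after 20 h incubation at 37 °C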
#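 Doses: one dose of 10 µM final / Material: E. coli BW25113 ΔtolC::kan, tolC deletion mutant strain / Buffer or medium: LB with kanamycin 50 µg/mL / Evaluation: percent growth inhibition / Detection: optical density read at 615 nm / Incubation: 37 °C, 20 h exposure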
# Starred values were filed as active, the others as inactive; . = no result given. The list is not random: actives were taken first. Their share in the collection is about 29%.
SMILES,CYP2C19 inhib,CYP2C9 inhib,CYP2C19 act,CYP2C9 activ,Ecoli WT expand,Ecoli tolC
CCOC(=O)C1CCN(C(=O)c2cc3c(-c4ccc(OC)c(OC)c4)nn(C)c3s2)CC1,92.3*,94.7*,0.1,0.1,-3.0,21.1
Cc1cc2ccccc2n1CCNC(=O)c1cccs1,53.4*,45.1,0.5,0.5,-7.0,4.9
COc1ccc(CNC(=O)CCn2c(=O)oc3ccccc32)cc1,20.2,2.3,0.8,1,0.0,-1.7
COc1ccccc1C(=O)Nc1ccc(N2CCN(S(C)(=O)=O)CC2)cc1,53.4*,-80.6,0.5,1.8,-2.0,-16.6
CCCCOc1ccccc1C1C(C(N)=O)=C(C)Nc2nnnn21 (stereo unspecified),-1.9,-0.9,1,1,2.0,-2.2
CN1CCN(/C=N/C2=C(C#N)C(c3ccccc3)C3=C(CC(C)(C)CC3=O)O2)CC1 (stereo unspecified),11.9,1.2,0.9,1,5.0,.
Cc1ccc(OCC(=O)N2CCN(C(=O)Cc3ccccc3)CC2)cc1,10.6,-0.1,0.9,1,3.0,-1.9
O=C(CSCc1ccccc1)Nc1ccc2c(c1)OCO2,.,.,.,.,-1.0,9.5
CNc1nc(-c2ccccc2)nnc1C(F)(F)F,24.3,-311.1,0.8,4.1*,-3.0,.
Nn1c(SCC(=O)Nc2ccccc2)nnc1-c1cccnc1,11.1,8.3,0.9,0.9,-10.0,-7.9
COC(=O)c1cc(C)sc1NC(=O)C1CC=CCC1C(=O)O (stereo unspecified),-3.1,44.5,1,0.6,-5.0,.
Cc1nc(-c2cccc(NS(=O)(=O)c3ccc4ccccc4c3)c2)cs1,32.3,-59.3,0.7,1.6,-22.0,.
COc1ccc(NC(=O)c2cc3nc(-c4ccccc4)cc(-c4ccccc4)n3n2)c(OC)c1,36.0,76.6*,0.6,0.2,-15.0,.
CCOc1ccc(-n2c(SCC(N)=O)nc3c(c2=O)SCC3)cc1,-19.7,2.6,1.2,1,7.0,-0.3
CCOc1ccccc1OCC(=O)NN1Cc2ccccc2C1=N,4.0,-26.1,1,1.3,4.0,.
CC(C)C(C)(C#N)NC(=O)CSc1nnc(-c2ccncc2)n1Cc1ccccc1 (stereo unspecified),80.1*,51.8*,0.2,0.5,4.0,4.9
COC(=O)[C@H](Cc1ccccc1)NC(=O)NCc1ccccc1OC,42.1,32.6,0.6,0.7,-10.0,.
CCC(=O)Nc1cc(C)c(NC(=O)c2ccccc2OC)cn1,15.8,-156.8,0.8,2.6*,5.0,-8.8
CCn1c(SCC(=O)N(C(C)C)C(C)C)nnc1-c1cc2ccccc2cc1O,64.6*,56.6*,0.4,0.4,4.0,14.9
CNc1oc(C)nc1S(=O)(=O)c1ccccc1,-0.5,-2.8,1,1,10.0,4.3
CC(C)CCn1cnc2c([nH]c3cccc(Cl)c32)c1=O,27.1,50.0*,0.7,0.5,-1.0,-10.3
CC(O)Cn1cnc2c1c(=O)n(C)c(=O)n2C (stereo unspecified),.,.,.,.,.,2.1
Cc1occc1C(=O)N1CCN(c2ncccn2)CC1,11.5,10.2,0.9,0.9,8.0,0.6
O=C(CSc1nnc(Cc2ccccc2)o1)NCc1ccco1,-1.6,0.0,1,1,12.0,-5.9
CSc1nc2ccccc2n1C(=O)NC1CCCCC1,15.3,9.9,0.8,0.9,-7.0,-21.1
SMILES,CYP2C19 inhib,CYP2C9 inhib,CYP2C19 act,CYP2C9 activ,Ecoli WT expand,Ecoli tolC
O=C(CSc1nc2ccccc2nc1SCC(=O)N1CCCCC1)N1CCCCC1,20.0,95.2*,0.8,0,4.0,30.7
Clc1ccc(CSc2nnnn2-c2ccc3c(c2)OCO3)c(Cl)c1,88.8*,87.9*,0.1,0.1,-4.0,.
Cc1cccc(NC(=O)c2ccc(NS(=O)(=O)c3c(C)noc3C)cc2)c1,4.4,40.2,1,0.6,-1.0,44.5
COc1cccc(=O)c2c(C)n(-c3cc(C)cc(C)c3)c(C)c12,82.3*,82.4*,0.2,0.2,-10.0,.
COc1ccccc1N1CCN(C(=O)c2cccc(N3C(=O)NC4CC3(C)Oc3ccccc34)c2)CC1 (stereo unspecified),4.4,13.0,1,0.9,-10.0,13.3
Cc1noc(C)c1COC(=O)CCCOc1ccc(Cl)cc1Cl,84.3*,80.3*,0.2,0.2,-4.0,35.5
O=C1c2ccccc2C(=O)N1CCC(=O)N1CCc2ccccc21,.,.,.,.,.,-2.7
O=C(CSCc1ccccc1)Nc1ccc(Cl)cn1,64.5*,69.9*,0.4,0.3,15.0,.
CN(CC(=O)N1CC=C(c2ccccc2)CC1)S(=O)(=O)c1cnc[nH]1,95.4*,98.7*,0,0,3.0,-0.7
Cc1nc(N2CCN(C(=O)c3ccco3)CC2)c2oc3ccccc3c2n1,69.8*,53.1*,0.3,0.5,.,8.0
CCOc1ccccc1NC(=O)NC1CC2CCCC(C1)N2Cc1nnnn1CCc1ccccc1 (stereo unspecified),78.3*,60.8*,0.2,0.4,-9.0,20.9
CCC(=O)Nc1ccc(-c2nnc(SCC(=O)NCC3CCCO3)n2C)cc1 (stereo unspecified),.,.,.,.,.,5.1
COc1cc2c(cc1NC(=O)c1cc(-c3cccnc3)nc3ccc(C)cc13)oc1ccccc12,31.4,75.3*,0.7,0.2,-12.0,.
COCCOC(=O)C1=C(C)NC2=C(C(=O)CC(C)(C)C2)C1c1cccnc1 (stereo unspecified),34.6,5.2,0.7,0.9,7.0,-17.1
Cc1nc(SC(C(=O)c2ccccc2)c2ccccc2)n[nH]1 (stereo unspecified),78.1*,48.9,0.2,0.5,-5.0,.
O=S(=O)(c1ccccc1)N(Cc1nc(-c2ccccc2)no1)C1CCCCC1,50.5*,92.6*,0.5,0.1,-18.0,24.4
COc1ccc(OC)c(CCNC(=O)CS(=O)(=O)Cc2nc(-c3ccc(C)cc3)oc2C)c1,53.7*,66.0*,0.5,0.3,-11.0,20.7
Cn1c(SCC(=O)Nc2nccs2)nnc1-c1ccncc1,40.5,31.6,0.6,0.7,1.0,-21.2
CCOCCCNS(=O)(=O)c1ccc(Br)cc1,89.8*,-34.6,0.1,1.3,-2.0,-8.6
CCSc1ncc(/C=N/Nc2ccc(Cl)cc2)n1C,29.4,23.4,0.7,0.8,2.0,.
Cc1cnn(C(=S)NCCc2ccccc2)c1,84.3*,29.2,0.2,0.7,7.0,29.7
Cn1c(=O)c2c(SCc3ccccn3)nc(-c3ccccc3)nc2n(C)c1=O,.,.,.,.,.,9.1
Cc1sc2nc(SCC(=O)c3cccs3)n(Cc3ccco3)c(=O)c2c1C,2.4,28.1,1,0.7,-3.0,6.7
COc1ccc(C(C)=O)cc1COc1ccc(-n2cnnn2)cc1,99.1*,93.4*,0,0.1,-3.0,.
Cc1cc(C)n(-c2nc3ccccc3nc2N2CCN(S(=O)(=O)c3ccc4ccccc4c3)CC2)n1,33.4,49.5,0.7,0.5,-9.0,.
COc1cccc(C2C(C(=O)c3cccs3)=C(O)C(=O)N2c2cc(C)on2)c1 (stereo unspecified),17.8,57.7*,0.8,0.4,-4.0,16.7
O=C(Nc1ccc(F)cc1F)N1CCN(c2ncccn2)CC1,70.4*,14.0,0.3,0.9,-2.0,-5.9
COc1ccc(NC(=O)c2cc3c(=O)n(C)c4ccccc4c3n2C)cc1OC,-0.4,-52.2,1,1.5,-3.0,75.2*
O=C(NCc1ccccc1)c1ccc2c(c1)C(=O)N(Cc1ccncc1)C2=O,70.6*,89.6*,0.3,0.1,-4.0,.
